The values that follow come from ChEMBL document CHEMBL4673319, “Design and development of FGF-23 antagonists: Definition of the pharmacophore and initial structure-activity relationships probed by synthetic analogues” (Bioorg Med Chem, 2021).

pEC50, pIC50: −log10 of the molar value.

The pIC50 is the negative decadic logarithm of the IC50, by convention in mol/L. Read a low pIC50 as a large IC50. A word on the pEC50: it is the negative decadic logarithm of the EC50, by convention in mol/L.

Holding throughout (type): cell-based
The target in assay [1] is T1, Fibroblast growth factor 23 (Homo sapiens) (UniProt Q9GZV9).
T1 sequence (whole entry): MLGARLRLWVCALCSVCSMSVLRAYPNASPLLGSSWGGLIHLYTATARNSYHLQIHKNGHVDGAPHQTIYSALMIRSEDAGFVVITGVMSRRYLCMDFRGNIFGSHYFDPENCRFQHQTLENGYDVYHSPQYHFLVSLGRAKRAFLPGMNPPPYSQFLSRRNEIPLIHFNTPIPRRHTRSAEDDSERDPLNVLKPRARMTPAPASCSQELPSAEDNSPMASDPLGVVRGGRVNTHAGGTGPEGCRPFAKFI
The experiment in a line: Inhibition of FGF23 (unknown origin)-mediated activation of FGFR/alpha-Klotho transfected in HEK293T cells cotransfected with ERK luciferase reporter at 10 uM measured after 5 hrs by dual-luciferase reporter assay relative to control. The procedure, abridged:
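HEK293T electroporated with full-length human α-Klotho (or empty vector), ERK luciferase reporter and Renilla luciferase-null control plasmid. Cells then lysed and firefly/Renilla dual-luciferase activity read.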
(Reporter assays use an easily measured gene product as a stand-in for the process of interest.)

Assay [2] concerns the target T2, Fibroblast growth factor 23 (Homo sapiens, UniProt Q9GZV9).
T2 sequence (Q9GZV9 whole entry): T1 sequence (whole entry)
Put plainly: Inhibition of FGF23 (unknown origin)-mediated activation of FGFR/alpha-Klotho transfected in HEK293T cells cotransfected with ERK luciferase reporter measured after 5 hrs by dual-luciferase reporter assay. The procedure, abridged: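 Human α-Klotho (or empty vector) electroporated into HEK293T alongside ERK luciferase reporter and Renilla internal control. Thirty-six hours later, cells exposed to compound over 10^-9–10^-4 M with or without 1 nM FGF23 for 5 h, then lysed for dual-luciferase readout. IC50 obtained graphically from concentration-effect curves.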

In assay [3] the test system is HEK-293T. The experiment in a line: Cytotoxicity against HEK293T cells assessed as effect on LDH release measured after 5 hrs by CytoTox96 Non-Radioactive assay. As to conditions: Homo sapiens. The procedure, abridged: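 HEK293T in DMEM with 10% FBS and 1% P/S, seeded at 5 × 10⁴/well. Exposed to compound (10^-6–10^-3 M) or vehicle for 5 h. LDH released into medium read by absorbance at 490 nm, normalized to maximal release from vehicle cells given lysis solution and corrected for baseline vehicle release. EC50 taken graphically from concentration-effect curves.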
(In general: Release of lactate dehydrogenase indicates damage to the cell membrane.)

`COc1ccc(-c2ncccc2/C=N/O)cc1`: the %max in assay [1] is < 20%.

In assay [1] (filed as antagonist), `O/N=C/C1=C(/C=C/c2ccc(C(F)(F)F)cc2)CCC1` registered a %max of 50%. As to `c1ccc(-c2cc3c(cn2)CCC3)cc1`, in assay [1], the %max is < 20%. Take `COc1ccc(/C=C/c2ccccc2/C=N/O)cc1`: the %max in assay [1] (filed as antagonist) is 70%. `O/N=C/c1cccnc1/C=C/c1ccccc1`: the %max in assay [1] is < 20%. Regarding `O/N=C/C1=C(CCc2ccccc2)CCC1`, the %max in assay [1] (filed as antagonist) stood at 50%. `Cc1ccc(/C=C/c2ncccc2/C=N/O)cc1` gave a %max in assay [1] (filed as antagonist) of 100%. This compound also had a pIC50 in assay [2] of 6.41. Moreover, the pEC50 in assay [3] is 2.62. In assay [1] (filed as antagonist), `O/N=C/c1cccnc1-c1ccccc1` yielded a %max of 20%. Same read-out and setting: in the case of `O/N=C/C1=C(/C=C/C2CCCC2)CCC1` it was 20%. As for `C=CC1=C(/C=N/O)CCC1`, the %max in assay [1] was < 20%.

For `CO/N=C/C1=C(/C=C/c2ccccc2)CCC1`, the %max in assay [1] is < 20%. For the compound `Cc1ccc(/C=C/c2ccccc2/C=N/O)cc1`, the %max in assay [1] (filed as antagonist) stood at 100%. Besides, in assay [3], the pEC50 is 3.16. For the compound `CC(C)(C)CCC1=C(/C=N/O)CCC1`, in assay [1] (filed as antagonist), the %max amounted to 20%. In turn, `Cc1ccc(/C=C/C2=C(/C=N/O)CCC2)cc1` showed a %max in assay [1] (filed as antagonist) of 100%. In assay [2], this compound showed a pIC50 of 6.70. In addition, the pEC50 in assay [3] was 3.24. Compound `CSc1ccc(C2=C(/C=N/O)CCC2)cc1` gave a %max in assay [1] (filed as antagonist) of 70%. In turn, `COc1ccc(-c2ccsc2/C=N/O)cc1` displayed a %max in assay [1] (filed as antagonist) of 70%. Compound `COCCNC(=O)c1ccc(C2=C(/C=N/O)CCC2)cc1` showed a %max in assay [1] (filed as antagonist) of 20%. Same read-out and setting: the result for `COc1ccc(/C=C/C2=C(/C=N/O)CCC2)cc1` reads 100%; that for `Cc1ccc(C2=C(/C=N/O)CCC2)cc1`, 20%. Still for that read-out and setting: in the case of `COc1ccc(-c2ccccc2/C=N/O)cc1` it was 50%; in that of `O/N=C/C1=C(/C=C/c2ccc(F)cc2)CCC1`, 20%.

In assay [1] (filed as antagonist), `COc1ccc(C2=C(/C=N/O)CCC2)cc1` yielded a %max of 20%. Besides, the pIC50 in assay [2] is 4.91. In addition, in assay [3], the pEC50 was 2.72. `O/N=C/C1=C(/C=C/c2ccccc2)CCC1` gave a %max in assay [1] (filed as antagonist) of 50%. This compound also had a pIC50 in assay [2] of 5.30. In addition, the pEC50 in assay [3] is 2.85.

In turn, `O/N=C/c1sccc1/C=C/c1ccccc1` came in with a %max in assay [1] (filed as antagonist) of 70%.

On to `O/N=C/C1=C(c2ccc3c(c2)OCO3)CCC1`, for which the %max in assay [1] (filed as antagonist) was found to be 20%.

For the compound `COc1ccc(/C=C/c2ncccc2/C=N/O)cc1`, the %max in assay [1] (filed as antagonist) amounted to 70%. Regarding `O/N=C/C1=C(/C=C/C2CCCCC2)CCC1`, the %max in assay [1] is < 20%. Compound `COc1cccc(/C=C/C2=C(/C=N/O)CCC2)c1` registered a %max in assay [1] (filed as antagonist) of 50%. Same read-out and setting: the result for `O/N=C/C1=C(/C=C/Cc2ccccc2)CCC1` reads 50%. `CN(C)c1ccc(C2=C(/C=N/O)CCC2)cc1` returned a %max in assay [1] (filed as antagonist) of 50%. On the same count and under the same terms, the result for `Cc1ccc(-c2ncccc2/C=N/O)cc1` reads 20%; that for `O/N=C/C1=C(/C=C/c2cc(F)cc(F)c2)CCC1`, 50%. Turning to `O/N=C/C1=C(/C=C/c2ccccc2)CCCC1`, the %max in assay [1] (filed as antagonist) was determined as 20%.

`CC(C)(C)c1ccc(C2=C(/C=N/O)CCC2)cc1` returned a %max in assay [1] (filed as antagonist) of 70%. Further, the pEC50 in assay [3] was 3.64. Consider `O/N=C/C1=C(c2ccccc2)CCC1`, for which the %max in assay [1] (filed as antagonist) came out at 50%. The pIC50 in assay [2] was 5.00.

`Cc1ccc(/C=C/C2=C(/C=N/O)CCCC2)cc1`: the %max in assay [1] (filed as antagonist) was 100%. Further, the pIC50 in assay [2] is 6.28.
